From article PMC4258842 (Nature communications, 2014)
Entries after “also recorded” stand apart in the source; their conditions may differ.

What was measured:
[1] = molecular target: T1, FOXM1 DBD-DNA interaction (Homo sapiens, UniProt Q08050); test: EMSA displacement of FOXM1 DBD-DNA interaction; type: binding
T1 sequence (Q08050 222-360): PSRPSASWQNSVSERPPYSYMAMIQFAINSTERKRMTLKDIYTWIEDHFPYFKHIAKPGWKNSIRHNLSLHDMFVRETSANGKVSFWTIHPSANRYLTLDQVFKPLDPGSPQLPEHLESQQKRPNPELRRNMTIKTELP
How it was run: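 The DNA-binding domain of human FOXM1c was expressed as a GST fusion in E. coli BL21(DE3), induced with 1 mM IPTG at 18°C overnight. DBD (750 nM final) was preincubated with test compound 1.5 h at RT. FAM-labelled 16-bp consensus dsDNA (15 nM final) was added for 15 min. Samples ran on 6% retardation gels and were imaged by fluorescence.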

[2] = system: MCF-7 breast cancer cells; test: 72 h growth inhibition in MCF-7 cells; type: cell-based; conditions: Homo sapiens, MCF7, 72 h, read-out: GI50 (50% growth inhibition)
How it was run: (§1)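 Cell lines came from ECACC. MCF-7 and MDA-MB-231 were grown in DMEM + 10% FBS, and PEO-1 in RPMI + 10% FBS. Cells were exposed to test compound for 72 h. GI50 is the concentration giving 50% growth inhibition.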

[3] = system: MDA-MB-231 ER-negative breast cancer cells; test: Cell viability assay, MDA-MB-231 cells; type: cell-based; conditions: Homo sapiens, MDA-MB-231, 72 h
How it was run: as §1

[4] = system: PEO-1 ovarian cancer cells; test: Cell viability assay, PEO-1 cells; type: cell-based; conditions: Homo sapiens, PEO1, 72 h
How it was run: as §1

FOXM1 in MCF-7 cells = test: Western blot of total lysate and chromatin fraction of treated MCF-7 cells; type: cell-based, human; conditions: 6 h, 20 μM
How it was run: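 MCF-7 cells were treated 6 h with test compound or DMSO. Whole-cell RIPA lysates and isolated chromatin pellets (sonicated in Laemmli buffer) ran on 8–16% Tris-glycine gels. Blots were probed overnight at 4°C with anti-FOXM1 (1:1000), actin (1:5000) or histone H3 (1:10000), then with IR-dye secondaries. FOXM1 was quantified relative to actin (lysate) or H3 (chromatin).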

20S proteasome = 20S proteasome activity assay; type: biochemical; conditions: 10 μM inhibitor, 37°C, 90 m
How it was run: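 Recombinant 20S proteasome with an AMC-linked peptide substrate that fluoresces on cleavage. Substrate dilution of 1:200 was chosen from an AMC standard curve. Test compound at 10 μM or DMSO control was mixed with enzyme and substrate and incubated 90 min at 37°C. Fluorescence was read at 380/460 nm and normalized to DMSO, with MG-132 as reference inhibitor.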

[5] = system: FOXM1 occupancy at CCNB1 and CDC25B gene promoters; test: FOXM1 ChIP followed by qRT-PCR in MCF-7 cells; type: cell-based, human; conditions: 6 h treatment
How it was run: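 MCF-7 cells at 70% confluence were treated 6 h with test compound or DMSO. Cells were crosslinked with 1% formaldehyde 10 min at RT, quenched with glycine, lysed and sonicated. Immunoprecipitation used 3 μg rabbit polyclonal anti-FOXM1 on protein-A beads overnight, with elution at 65°C for 16 h. SYBR qPCR (40 cycles) amplified CDC25B and CCNB1 promoters. Enrichment was normalized to a cyclin D1 intergenic control region.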

[6] = system: FOXM1 target gene transcripts in MCF-7 cells; test: RNA-seq differential expression in MCF-7 cells; type: cell-based, human; conditions: 6 h
How it was run: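 MCF-7 cells were treated for 3, 6 or 9 h, in three replicates per time point, against 0 h controls. TruSeq libraries gave 100-nt single-end reads, which were adapter/quality trimmed, aligned to hg19 and counted per gene. Differential expression used the edgeR exact test with library-size (CPM) normalization, and FDR < 0.01 counted as significant.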

[7] = system: genes with FOXM1 promoter occupancy (ENCODE ChIP-seq, MCF-7); type: cell-based, human; conditions: ENCODE ChIP-seq datasets
How it was run: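 Differentially expressed genes at 3 h were defined as FDR < 0.01 and logFC > 0.3 […]. ENCODE FOX-family ChIP-seq peaks (MACS) shared by both duplicates were mapped to promoters (−2000 to +100 bp of TSS). Proportions were compared by chi-squared test. Temporal clusters came from fuzzy c-means (9 clusters, fuzzification 1.35) on 1552 genes with abs(logFC) > 0.75.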

[8] = system: CDC25B expression in MDA-MB-231 cells; test: CDC25B expression in MDA-MB-231 cells; type: cell-based, human; conditions: 3 h treatment
How it was run: (§2)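 MDA-MB-231 (DMEM + 10% FBS) or PEO-1 (RPMI + 10% FBS) cells were exposed to test compound for 3 h. CDC25B transcript was measured by qRT-PCR with commercial gene-specific primer sets, with ACTB and YWHAZ primer sets also run.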

[9] = system: CDC25B expression in PEO-1 cells; test: CDC25B expression in PEO-1 cells; type: cell-based, human; conditions: 3 h treatment
How it was run: as §2

FOXM1 DBD (GST fusion) [10] = molecular target: T2, FOXM1 DBD (GST fusion) (Homo sapiens, UniProt Q08050 222-360); test: competition
T2 sequence: T1 sequence (Q08050 222-360)

FOXM1 DBD (GST fusion) [11] = molecular target: T2, FOXM1 DBD (GST fusion); test: EMSA
[12] = molecular target: T3, FOXM1 full length (FOXM1c, GST fusion) (Homo sapiens, UniProt Q08050 1-763); test: fluorescence polarization
T3 sequence: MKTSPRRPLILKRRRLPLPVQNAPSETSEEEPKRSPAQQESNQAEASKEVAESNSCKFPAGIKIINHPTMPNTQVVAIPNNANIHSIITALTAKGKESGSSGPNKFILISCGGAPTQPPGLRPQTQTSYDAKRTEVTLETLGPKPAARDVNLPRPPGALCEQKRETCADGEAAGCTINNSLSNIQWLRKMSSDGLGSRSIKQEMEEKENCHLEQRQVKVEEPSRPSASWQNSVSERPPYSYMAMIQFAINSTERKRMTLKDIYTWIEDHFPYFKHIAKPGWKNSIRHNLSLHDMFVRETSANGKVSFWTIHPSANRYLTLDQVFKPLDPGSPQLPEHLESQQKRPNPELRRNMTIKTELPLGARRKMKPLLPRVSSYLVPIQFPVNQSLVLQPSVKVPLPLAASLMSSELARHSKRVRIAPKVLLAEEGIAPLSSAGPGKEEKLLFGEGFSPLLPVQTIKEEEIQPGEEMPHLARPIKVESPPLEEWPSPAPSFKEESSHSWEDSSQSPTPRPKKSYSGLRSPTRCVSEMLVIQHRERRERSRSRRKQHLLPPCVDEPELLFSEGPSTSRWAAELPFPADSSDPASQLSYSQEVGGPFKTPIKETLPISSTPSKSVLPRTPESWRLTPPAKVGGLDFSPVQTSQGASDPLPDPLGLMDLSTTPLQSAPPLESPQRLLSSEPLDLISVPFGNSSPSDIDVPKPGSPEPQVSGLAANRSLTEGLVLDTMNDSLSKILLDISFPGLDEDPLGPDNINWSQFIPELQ

FOXM1 DBD (GST fusion) [13] = molecular target: T2, FOXM1 DBD (GST fusion); test: fluorescence polarization
FOXM1 DBD (GST fusion) [14] = molecular target: T2, FOXM1 DBD (GST fusion); test: fluorescence polarization; remark: listed apart in the source

Molecule: Nc1c(C(=O)Nc2ccc(F)cc2)sc2nc(-c3cccs3)cc(C(F)(F)F)c12 [FDI-6, 3-amino-N-(4-fluorophenyl)-6-(thiophen-2-yl)-4-(trifluoromethyl)thieno[2,3-b]pyridine-2-carboxamide]
- IC50 [1]: 22500 ± 12300 nM
- GI50 [2]: 18000 ± 3000 nM
- GI50 [3]: 21800 nM
- GI50 [4]: 18100 nM
- decrease of chromatin bound FOXM1 (FOXM1 in MCF-7 cells; MCF-7 cells, normalized to Histone H3): ~50%
- overall amount of FOXM1 protein (FOXM1 in MCF-7 cells; MCF-7 total lysate, normalized to Actin): unaffected
- inhibition of the 20S proteasome (20S proteasome): did not inhibit; also recorded: inactive
- change in FOXM1 occupancy at CCNB1 gene promoter [5]: −0.68 log2 fold
- change in FOXM1 occupancy at CDC25B gene promoter [5]: −0.64 log2 fold
- AURKA transcript change [6]: −0.83 log2 fold change
- CCNA2 transcript change [6]: −0.65 log2 fold change
- CCNB1 transcript change [6]: −0.86 log2 fold change
- CDKN3 transcript change [6]: −0.739 log2 fold change
- CENPA transcript change [6]: −0.61 log2 fold change
- KIF20A transcript change [6]: −1.22 log2 fold change
- NEK2 transcript change [6]: −0.86 log2 fold change
- PLK1 transcript change [6]: −0.92 log2 fold change
- enrichment of differentially expressed genes for promoter occupancy of other FOX transcription factors (FOXA1, FOXA2, FOXP2) [7]: did not show enrichment
- CDC25B expression [8]: down-regulates
- CDC25B expression [9]: down-regulates

Molecule: C=C(NC(=O)C(=C)NC(=O)c1csc(C2=N[C@@H]3c4csc(n4)[C@H]4NC(=O)c5csc(n5)[C@H]([C@](C)(O)[C@@H](C)O)NC(=O)[C@H]5CSC(=N5)/C(=C/C)NC(=O)[C@H]([C@@H](C)O)NC(=O)c5csc(n5)[C@]3(CC2)NC(=O)[C@H](C)NC(=O)C(=C)NC(=O)[C@H](C)NC(=O)[C@H]([C@@H](C)CC)N[C@@H]2C=Cc3c([C@H](C)O)cc(nc3[C@H]2O)C(=O)O[C@@H]4C)n1)C(N)=O [thiostrepton, reference compound]
- IC50 [1]: 45000 ± 16400 nM
- GI50 [2]: 2700 nM

B1: unlabeled FOXM1 consensus DNA, 16 bp (dsDNA)
DNA 1: AAACAAACAAACAATC
DNA 2: GATTGTTTGTTTGTTT
- IC50 (FOXM1 DBD (GST fusion) [10]): 57 ± 5 nM

B2: FOXM1 consensus DNA probe, 16 bp (dsDNA)
DNA 1: AAACAAACAAACAATC
DNA 2: GATTGTTTGTTTGTTT
- Kd (FOXM1 DBD (GST fusion) [11]): 301 ± 21 nM
- Kd [12]: 300 ± 64 nM
- Kd (FOXM1 DBD (GST fusion) [13]): 224 ± 30 nM
- Kd (FOXM1 DBD (GST fusion) [14]): 158 nM
